Data set [1] deals with Leishmania donovani. Kind of data set: Antileishmanial activity against Leishmania donovani MHOM/IN/00/DEVI promastigotes after 72 hrs by MTT assay. In kind it is functional, organism-based. Put shortly: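 Late log-phase promastigotes in Schneider's medium with 20% FCS, 2 mM L-glutamine, penicillin/streptomycin, at 10^6 parasites/mL. Compounds in DMSO (final <0.5% v/v) over a concentration range, in duplicate, 72 h at 27 °C. MTT 0.5 mg/mL added for 6 h at 27 °C; pellet dissolved in DMSO; A570. IC50 by non-linear regression versus control; mean of two independent experiments.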

Data set [2] in a line: Cytotoxicity against mouse J774A1 cells after 72 hrs by MTT assay. In kind it is cell-based, J774.A1. The essentials: (§1)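 Cells plated in RPMI with 10% FBS, L-glutamine, penicillin/streptomycin at 37 °C, 6% CO2. After 24 h, a range of compound concentrations was added for 72 h. Wells checked for precipitate; MTT for 2 h at 37 °C; formazan dissolved in DMSO; A570 with 630 nm reference. Viability as % of untreated control; CC50 from dose-response curve, mean of two independent experiments.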

A short description of data set [3]: Cytotoxicity against human HepG2 cells after 72 hrs by MTT assay. The data set is classed as cell-based. The essentials: as §1
Data set [4] is described as follows: Selectivity index, ratio of CC50 for mouse J774A1 cells to IC50 for Leishmania donovani MHOM/IN/00/DEVI promastigotes. The data set is classed as functional, J774.A1. The essentials:
(§2)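 SI computed as CC50 (HepG2 or J774) divided by L. donovani promastigote IC50. Both values come from the MTT assays above, each the mean of two independent experiments.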

Data set [5] in a line: Selectivity index, ratio of CC50 for human HepG2 cells to IC50 for Leishmania donovani MHOM/IN/00/DEVI promastigotes. In kind it is functional. Put shortly: as §2
The next data set has as its system Leishmania infantum. Kind of data set: Antileishmanial activity against Leishmania infantum MCAN/ES/98/LLM-877 promastigotes after 72 hrs by MTT assay. In kind it is functional, organism-based. The note with it: MCAN/ES/98/LLM-877, 72 h.
Data set [6] deals with Leishmania donovani. Description: Antileishmanial activity against Leishmania donovani MHOM/IN/00/DEVI amastigotes infected in mouse J774A.1 cells after 120 hrs by Giemsa staining-based microscopic analysis. The note with it: J774.A1, 120 h.
The subject of a further data set is Toxoplasma gondii. Description: Antitoxoplasmic activity against Toxoplasma gondii PRU tachyzoites infected in human HFF cells assessed as beta-galactosidase activity after 72 hrs by colorimetric assay. The data set is classed as functional, cell-based. The essentials: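 HFF monolayers grown to confluence (3.10^4 cells/well) in RPMI with 10% FCS at 37 °C, 6% CO2. Infected with 1 × 10^4 PRU-β-Gal tachyzoites for 3 h, then compounds (DMSO <0.5% v/v) added in triplicate for 72 h. 1 mM CPRG for 6 h; read at 570 and 630 nm, blanked on uninfected wells. IC50 by non-linear regression; mean of two experiments.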

pIC50: −log10 of the molar value.

For `O=Cc1ccc2ccccc2n1`, the negative logarithm of the IC50 (pIC50) in the data set with Leishmania donovani [1] is less than 4.30. For the same compound, the 50% cytotoxic concentration (CC50) at 72 h in data set [2] was 28.8 µM; in data set [3] it was more than 100 µM. Also, in data set [4], the “Ratio CC50/IC50” value is on record as less than 0.58.
`Cc1ccc2cc([N+](=O)[O-])ccc2n1`: in the data set with Leishmania donovani [1], the pIC50 is less than 4.30. The CC50 at 72 h in data set [2] and in data set [3] was more than 100 µM in each case.
As to `O=[N+]([O-])c1cccc2ncccc12`, in the data set with Leishmania donovani [1], the negative logarithm of the IC50 (pIC50) was less than 4.30. In addition, the CC50 at 72 h in data set [2] and in data set [3] was more than 100 µM in each case.
In turn, `O=[N+]([O-])c1cccc2cccnc12` showed a pIC50 with Leishmania donovani [1] of less than 4.30. The CC50 at 72 h in data set [2] and in data set [3] was more than 100 µM throughout.
For `Cc1ccc2cccc([N+](=O)[O-])c2n1`, in the data set with Leishmania donovani [1], the negative logarithm of the IC50 (pIC50) was less than 4.30. Further, the CC50 at 72 h in data set [2] and in data set [3] was more than 100 µM each time.
Regarding `Oc1ccc2ccccc2n1`, the negative-log IC50 (pIC50) with Leishmania donovani [1] is less than 4.30. For the same compound, the CC50 at 72 h in data set [2] and in data set [3] was more than 100 µM in each case.
On to `O=Cc1ccc2c([N+](=O)[O-])cccc2n1`, for which the pIC50 in the data set with Leishmania donovani [1] is less than 4.30. Besides, the CC50 at 72 h came to 22.8 µM in data set [2] and 92 µM in data set [3]. The “Ratio CC50/IC50” value in data set [4] was less than 0.46; in data set [5], less than 1.8.
For the compound `Clc1ccc2ccccc2n1`, the pIC50 in the data set with Leishmania donovani [1] was less than 4.30. The CC50 at 72 h in data set [2] and in data set [3] was more than 100 µM throughout.
Turning to `O=[N+]([O-])c1cccc2nc(Cl)ccc12`, in the data set on Leishmania donovani [1], the negative-log IC50 (pIC50) was less than 4.30. The CC50 at 72 h in data set [2] and in data set [3] was more than 100 µM each time.
`O=[N+]([O-])c1cccc2nc(O)ccc12` gave a pIC50 in the data set with Leishmania donovani [1] of less than 4.30. Moreover, the CC50 at 72 h in data set [2] and in data set [3] was more than 100 µM each time.
In the data set with Leishmania donovani [1], `O=[N+]([O-])c1ccc2nc(O)ccc2c1` showed a negative logarithm of the IC50 (pIC50) of less than 4.30. Moreover, the results for the 50% cytotoxic concentration (CC50) at 72 h in data set [2] and in data set [3] were 83.7 µM and more than 100 µM, respectively. Besides, the “Ratio CC50/IC50” value in data set [4] is given as less than 1.7.
Turning to `C[C@@H]1[C@H](O)[C@@H](C)/C=C/C=C/C=C/C=C/C=C/C=C/C=C/[C@H](O[C@@H]2O[C@H](C)[C@@H](O)[C@H](N)[C@@H]2O)C[C@@H]2O[C@](O)(C[C@@H](O)C[C@@H](O)[C@H](O)CC[C@@H](O)C[C@@H](O)CC(=O)O[C@H]1C)C[C@H](O)[C@H]2C(=O)O` [AMPHOTERICIN B], the pIC50 with Leishmania donovani [1] is 7.00; in the data set with Leishmania infantum, 7.30. Also, the CC50 at 72 h in data set [2] turned out to be 3.1 µM.
As to `COc1cccc2c1C(=O)c1c(O)c3c(c(O)c1C2=O)C[C@@](O)(C(=O)CO)C[C@@H]3O[C@H]1C[C@H](N)[C@H](O)[C@H](C)O1` [DOXORUBICIN], the CC50 at 72 h in data set [2] was 0.02 µM.
Turning to `CCCCCCCCCCCCCCCCOP(=O)([O-])OCC[N+](C)(C)C` [MILTEFOSINE], the pIC50 with Leishmania infantum is 4.94; with Leishmania donovani [6] it was 5.17. The CC50 at 72 h in data set [2] was determined as 94.6 µM; in data set [3] it was 50.3 µM.
On to `N=C(N)c1ccc(OCCCCCOc2ccc(C(=N)N)cc2)cc1` [PENTAMIDINE], for which the pIC50 in the data set on Leishmania donovani [1] was 5.22; in the data set with Leishmania infantum it was 5.09; in the data set with Leishmania donovani [6], less than 4.70. Besides, the CC50 at 72 h came to 1 µM in data set [2] and 2.3 µM in data set [3]. Also, the “Ratio CC50/IC50” value stood at 0.17 in data set [4] and 0.38 in data set [5].
As for `CCc1nc(N)nc(N)c1-c1ccc(Cl)cc1` [PYRIMETHAMINE], the pIC50 in the data set on Toxoplasma gondii is 6.10.
As to `Cc1ccc2ccccc2n1` [QUINALDINE], the pIC50 in the data set with Leishmania donovani [1] was less than 4.30. Moreover, the CC50 at 72 h in data set [2] and in data set [3] was more than 100 µM each time.
`c1ccc2ncccc2c1` [QUINOLINE]: in the data set on Leishmania donovani [1], the pIC50 is less than 4.30. In addition, the 50% cytotoxic concentration (CC50) at 72 h in data set [2] and in data set [3] was more than 100 µM in each case.

The values above are taken from ChEMBL document CHEMBL2040716, “Discovery of a new antileishmanial hit in 8-nitroquinoline series” (Eur J Med Chem, 2012).
